The record followed here is ChEMBL document CHEMBL4387724, “2-Pyridineformamide N(4)-ring incorporated thiosemicarbazones inhibit MCF-7 cells by inhibiting JNK pathway” (Bioorg Med Chem Lett, 2019).

Structures are written as SMILES.

The subject of experiment [1] is HeLa. Description: Cytotoxicity against human HeLa cells assessed as reduction in cell growth at 10 uM incubated for 72 hrs by MTT assay relative to control. As to conditions: read-out: GI. It is filed as functional. The essentials:
(§1)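 Cells grown in DMEM with 10% FBS and penicillin-streptomycin at 37 °C, 5% CO2, seeded at 3000 cells/well and attached overnight. Screening series given at 1, 3, 10, 100 μM; follow-up agent at 100 nM–3 μM; both 72 h, with 0.1% DMSO vehicle. MTT (5 mg/mL stock) added for 3 h at 37 °C, formazan dissolved in DMSO, absorbance read at 570 nm. Viability expressed as % of DMSO-treated wells from replicates.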

The test system of experiment [2] is MCF7. The experiment is described as follows: Cytotoxicity against human MCF7 cells assessed as reduction in cell growth at 3 uM incubated for 72 hrs by MTT assay relative to control. The following applies: MCF7, 72 h, read-out: GI. It is filed as functional. The gist of the method: as §1
Experiment [3] has as its system MCF7. The experiment is described as follows: Cytotoxicity against human MCF7 cells assessed as reduction in cell growth at 10 uM incubated for 72 hrs by MTT assay relative to control. It is filed as functional. As to conditions: MCF7, 72 h, read-out: GI. The gist of the method: as §1
Experiment [4] relates to A-431. Description: Cytotoxicity against human A431 cells assessed as reduction in cell growth at 30 uM incubated for 72 hrs by MTT assay relative to control. It is filed as functional. As to conditions: A-431, 72 h, read-out: GI.
The test system of experiment [5] is A-375. Description: Cytotoxicity against human A375 cells assessed as reduction in cell growth incubated for 72 hrs by MTT assay. It is filed as functional, cell-based. The following applies: A-375, 72 h. The essentials: as §1
Experiment [6] has as its system HeLa. Description: Cytotoxicity against human HeLa cells assessed as reduction in cell growth incubated for 72 hrs by MTT assay. It is filed as functional, cell-based. The gist of the method:
as §1

Experiment [7] concerns HeLa. Description: Cytotoxicity against human HeLa cells assessed as reduction in cell growth at 3 uM incubated for 72 hrs by MTT assay relative to control. It is filed as functional. The following applies: read-out: GI. The gist of the method:
as §1

Experiment [8] deals with MCF7. The experiment is described as follows: Cytotoxicity against human MCF7 cells assessed as reduction in cell growth at 100 uM incubated for 72 hrs by MTT assay relative to control. It is filed as functional. The following applies: MCF7, 72 h, read-out: GI. The gist of the method: as §1
The test system of experiment [9] is MCF7. The experiment is described as follows: Cytotoxicity against human MCF7 cells assessed as reduction in cell growth at 1 uM incubated for 72 hrs by MTT assay relative to control. It is filed as functional. The following applies: MCF7, 72 h, read-out: GI. The gist of the method:
as §1

Experiment [10] deals with A-375. The experiment is described as follows: Cytotoxicity against human A375 cells assessed as reduction in cell growth at 100 uM incubated for 72 hrs by MTT assay relative to control. It is filed as functional. As to conditions: A-375, 72 h, read-out: GI. The gist of the method: as §1
Experiment [11] relates to HeLa. Description: Cytotoxicity against human HeLa cells assessed as reduction in cell growth at 30 uM incubated for 72 hrs by MTT assay relative to control. It is filed as functional. As to conditions: read-out: GI.
The subject of experiment [12] is A-375. Description: Cytotoxicity against human A375 cells assessed as reduction in cell growth at 1 uM incubated for 72 hrs by MTT assay relative to control. It is filed as functional. The following applies: A-375, 72 h, read-out: GI. The gist of the method:
as §1

In experiment [13] the test system is A-375. The experiment is described as follows: Cytotoxicity against human A375 cells assessed as reduction in cell growth at 3 uM incubated for 72 hrs by MTT assay relative to control. It is filed as functional. As to conditions: A-375, 72 h, read-out: GI. The essentials:
as §1

In experiment [14] the test system is MCF7. Description: Cytotoxicity against human MCF7 cells assessed as reduction in cell growth incubated for 72 hrs by MTT assay. It is filed as functional, cell-based. As to conditions: MCF7, 72 h. The essentials:
as §1

Experiment [15] deals with A-375. The experiment is described as follows: Cytotoxicity against human A375 cells assessed as reduction in cell growth at 10 uM incubated for 72 hrs by MTT assay relative to control. It is filed as functional. The following applies: A-375, 72 h, read-out: GI. The essentials: as §1
Experiment [16] relates to HeLa. The experiment is described as follows: Cytotoxicity against human HeLa cells assessed as reduction in cell growth at 100 uM incubated for 72 hrs by MTT assay relative to control. It is filed as functional. The following applies: read-out: GI. The essentials: as §1
Experiment [17] deals with A-375. Description: Cytotoxicity against human A375 cells assessed as reduction in cell growth at 30 uM incubated for 72 hrs by MTT assay relative to control. As to conditions: A-375, 72 h, read-out: GI. It is filed as functional.
Experiment [18] relates to A-431. The experiment is described as follows: Cytotoxicity against human A431 cells assessed as reduction in cell growth at 100 uM incubated for 72 hrs by MTT assay relative to control. As to conditions: A-431, 72 h, read-out: GI. It is filed as functional. The gist of the method:
as §1

Experiment [19] deals with A-431. The experiment is described as follows: Cytotoxicity against human A431 cells assessed as reduction in cell growth incubated for 72 hrs by MTT assay. It is filed as functional, cell-based. The following applies: A-431, 72 h. The gist of the method:
as §1

Experiment [20] deals with A-431. The experiment is described as follows: Cytotoxicity against human A431 cells assessed as reduction in cell growth at 3 uM incubated for 72 hrs by MTT assay relative to control. It is filed as functional. As to conditions: A-431, 72 h, read-out: GI. The gist of the method:
as §1

Experiment [21] has as its system HeLa. The experiment is described as follows: Cytotoxicity against human HeLa cells assessed as reduction in cell growth at 1 uM incubated for 72 hrs by MTT assay relative to control. It is filed as functional. As to conditions: read-out: GI. The essentials: as §1
For experiment [22], the system named is A-431. The experiment is described as follows: Cytotoxicity against human A431 cells assessed as reduction in cell growth at 1 uM incubated for 72 hrs by MTT assay relative to control. It is filed as functional. The following applies: A-431, 72 h, read-out: GI. The essentials:
as §1

For experiment [23], the system named is MCF7. Description: Cytotoxicity against human MCF7 cells assessed as reduction in cell growth at 30 uM incubated for 72 hrs by MTT assay relative to control. It is filed as functional. The following applies: MCF7, 72 h, read-out: GI.
For experiment [24], the system named is A-431. Description: Cytotoxicity against human A431 cells assessed as reduction in cell growth at 10 uM incubated for 72 hrs by MTT assay relative to control. The following applies: A-431, 72 h, read-out: GI. It is filed as functional. The essentials:
as §1

For the compound `Cc1ccnc(/C(N)=N/NC(=S)N2CCOCC2)c1`, the inhibition of growth at 10 µM in experiment [1] is 49.1%; in experiment [3] it was 6.86%; in experiment [15] it was 86%; in experiment [24], 62%. Also, the inhibition of growth at 3 µM was 5.07% in experiment [2], 44.7% in experiment [7], 66.6% in [13] and 35.5% in [20]. The inhibition of growth at 30 µM in experiment [4] is 74.6%; in [11], 45.2%; in experiment [17] it was 87.4%; in experiment [23] it was 8.16%. Moreover, the IC50 in experiment [5] was 1.6 µM; in [6], 38.5 µM; in [14], greater than 100 µM; in [19] it was 6.8 µM. The inhibition of growth at 100 µM was found to be 12.8% in experiment [8], 90.6% in experiment [10], 82.7% in experiment [16] and 82.8% in [18]. In addition, the inhibition of growth at 1 µM in [9] was found to be 1.22%; in [12], 43.2%; in experiment [21] it was 39.1%; in experiment [22], 33.6%.
As to `Cc1ccnc(/C(N)=N/NC(=S)N2CCCCCC2)c1`, the inhibition of growth at 10 µM was 55.8% in experiment [1], 60.3% in experiment [3], 70.6% in [15] and 55.5% in [24]. Further, the inhibition of growth at 3 µM in experiment [2] is 36.3%; in experiment [7], 41.9%; in experiment [13] it was 70%; in experiment [20] it was 36.1%. Further, the inhibition of growth at 30 µM worked out at 63.4% in experiment [4], 69.9% in experiment [11], 76.5% in experiment [17] and 75.9% in experiment [23]. The IC50 in experiment [5] amounted to 0.8 µM; in [6] it was 7 µM; in [14] it was 6.9 µM; in experiment [19] it was 8 µM. In addition, the inhibition of growth at 100 µM in experiment [8] worked out at 65.4%; in experiment [10] it was 77%; in experiment [16] it was 91.6%; in [18] it was 71%. Further, the inhibition of growth at 1 µM in [9] was determined as 18.2%; in experiment [12], 61.9%; in [21], 43.2%; in experiment [22], 36.3%.
In the case of `N/C(=N\NC(=S)N1CCSCC1)c1ccc(F)cn1`, the inhibition of growth at 10 µM in experiment [1] amounted to 70.5%; in experiment [3] it was 38.1%; in experiment [15], 70.9%; in experiment [24], 61.8%. Further, the inhibition of growth at 3 µM in [2] came out at 35.4%; in experiment [7], 62.9%; in experiment [13], 62.2%; in [20] it was 61.2%. Moreover, the inhibition of growth at 30 µM in experiment [4] is 84.6%; in experiment [11], 81.7%; in [17], 78.7%; in experiment [23], 58.8%. The IC50 was 0.9 µM in experiment [5], 1.7 µM in experiment [6], 21.4 µM in experiment [14] and 1.2 µM in experiment [19]. The inhibition of growth at 100 µM in experiment [8] stood at 65.7%; in [10], 83.2%; in experiment [16], 88.1%; in experiment [18] it was 86.6%. Further, the inhibition of growth at 1 µM came to 30.6% in experiment [9], 55.1% in experiment [12], 19.6% in experiment [21] and 48.7% in experiment [22].
